Compound activity from PubChem BioAssay.
DSG3 Ab inh = blocks pemphigus antibody binding to human desmoglein-3. P32926. DSG3-coupled beads, scFv-anti-DSG3-GFP binding, flow cytometry; hits give low values. binding (percent of control), % at 10 µM. hit rate 0.48% among 310,000. AID 588358;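 active = binding more than 3 SD below its plate's average and above zero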;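 note: hits lower antibody fragment binding to DSG3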
TbMetRS inhib = blocks T. brucei methionyl-tRNA synthetase activity | inhibition, % at 11.9 µM | purified T. brucei MetRS, ATP depletion, Kinase-Glo luminescence | AID 624268 | hit rate 0.4% among 360,000;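 active = inhibition above a per-plate cutoff of the control wells' mean inhibition plus 3 SD, cut at about 5.5% in these data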;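 note: 0% = DMSO wells median and 100% = median of wells with control inhibitor compound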
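Test system: purified T. brucei MetRS enzyme. Also added: ATP, methionine and E. coli bulk tRNA substrates. Compound: 11.9 µM single point. Schedule: 15 min enzyme-compound preincubation, 2 h reaction, 10 min detection, 25 °C. Signal: luciferase luminescence of residual ATP, Kinase-Glo. Evaluation: percent inhibition versus plate control medians. Controls: DMSO wells, low control.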
core dimer inh = HCV core protein dimerization inhibition. inhibition, % at 5 µM. hit rate 0.33% among 300,000. AID 1899. TR-FRET GST/Flag-core106 dimerization, 1536-well;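 active = inhibition above the mean of all tested compounds plus 3 SD, set per screening campaign, cut at about 45% in these data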
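System – GST-tagged and Flag-tagged HCV core protein residues 1-106 · Repeats – one well for each compound · Technique – TR-FRET 671 and 617 nm emission · Doses – one concentration, 5 µM, in 0.5% DMSO · Times – 4 h, 22.5 °C incubation · Also added – Eu donor and XL665 acceptor anti-tag antibodies · Measure – percent inhibition of core106 dimerization signal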
Rce1 inhib = yeast Ras-converting enzyme inhibition | Q03530 | yeast membranes, quenched prenylated peptide cleavage fluorescence | calls only | hit rate 0.27% among 290,000;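 active = fall in fluorescence gain of 50% or more versus controls, with final raw signal at or below 3038400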;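 note: plate controls were neutral control wells for no effect and wells lacking membranes for full effect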
Target sequence (Q03530 whole entry, looked up): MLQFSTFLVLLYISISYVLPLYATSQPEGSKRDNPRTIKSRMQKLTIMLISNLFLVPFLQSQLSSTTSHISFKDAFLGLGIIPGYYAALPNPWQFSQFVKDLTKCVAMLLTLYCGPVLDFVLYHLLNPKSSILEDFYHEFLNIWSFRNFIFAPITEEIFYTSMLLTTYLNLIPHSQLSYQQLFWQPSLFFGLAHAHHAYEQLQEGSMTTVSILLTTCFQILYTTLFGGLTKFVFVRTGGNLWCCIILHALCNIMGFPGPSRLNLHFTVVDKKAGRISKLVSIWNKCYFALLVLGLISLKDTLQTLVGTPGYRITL
NadD inh = blocks S. aureus nicotinate mononucleotide adenylyltransferase | hit rate 0.78% among 360,000 | purified NadD enzyme, colorimetric absorbance read-out | inhibition, % at 20 µM; in the data active = inhibition above about 26%
* = called active by the depositor; i = inactive; · = not tested or not shown; + = active, no number. Most compounds without a hit are left out; they make up all but 1.9% or so of the library.

SMILES | DSG3 Ab inh | TbMetRS inhib | core dimer inh | Rce1 inhib | NadD inh
Nc1ccc(OCCCc2c(N)nc(N)nc2N)cc1 | 97 | 0 | -3 | i | 44*
CC(C)CNC(=O)COc1cccc(C(=O)NCc2ccccc2)c1 | 84 | -1 | -8 | + | 3
Brc1cccc(CNc2nc3ccccc3n2CCN2CCCCC2)c1 | · | 4 | -2 | i | -8
O=C(NCc1ccccc1)C(c1ccccc1)n1c(=O)c(-c2ccco2)nc2ccccc21 (configuration not stated) | · | 1 | · | · | ·
CCCCCCNC(=O)c1cc(-c2ccco2)nc2ccccc12 | 98 | -1 | 64* | i | 20
Cc1ccc(S(=O)(=O)NCCC(=O)NNC(=O)COc2ccccc2Cl)cc1C | 110 | 0 | · | · | -2
COc1ccc(C(=O)CN(CCC(=O)O)S(=O)(=O)c2ccc([N+](=O)[O-])cc2)cc1 | 107 | 0 | -5 | · | -4
CCOc1cc(Br)cc(/C=C2\SC(=Nc3ccccc3)NC2=O)c1O | 113 | -2 | 10 | i | 36*
CC(=O)N(/N=C/c1ccc(C)cc1)c1nc(CCl)cs1 | 100 | 0 | 2 | i | -5
COC(=O)N/N=C/c1cn(Cc2ccccc2Cl)c2ccccc12 | 77 | 1 | 9 | + | -6
O=C(O)c1cccc2cccc(-c3c4ccc(=O)c(O)c-4oc4c(O)c(O)ccc34)c12 | 13* | 0 | · | · | 83*
COc1cccc(C(=O)NCc2ccc3c(c2)cc(C)n3C)c1 | 82* | 0 | 35 | i | 26
COC(=O)c1ccccc1NC(=O)NCc1ccccn1 | 102 | 0 | -3 | i | -3
COc1ccc(-n2cc(C(=O)O)c3ccccc3c2=O)cc1 | 93 | -1 | 0 | i | -1
CN1CCN(c2ccc(NC(=O)c3ccc4c(c3)OCCO4)cc2)CC1 | 90 | 0 | -9 | i | -5
CCOC(=O)c1c(C)nc2sc(C(=O)Nc3ccccc3)c(N)c2c1-c1ccc(OC)cc1 | 88* | 0 | 4 | i | 6
Cc1ccc(-c2nc3cc(Cl)ccc3o2)cc1 | · | 0 | 5 | · | 11
CCCC(=O)N(c1ccccc1)C1C=CS(=O)(=O)C1 (configuration not stated) | 113 | -1 | -1 | i | -1
CC(=O)c1ccc(S(=O)(=O)Nc2ccc(-c3ccc4nnc(C)n4n3)cc2)cc1 | 83 | 0 | 58* | i | 2
O=C(CSc1nnc(-c2cccc(S(=O)(=O)N3CCCCC3)c2)o1)NCCC1=CCCCC1 | 103 | -1 | 7 | i | -3
COc1ccc(/C=C2/SC(=S)N(CCCC(=O)Nc3ccccc3C(=O)O)C2=O)cc1 | 104 | 0 | 10 | i | 9
Cc1ccc(-n2nc(C(=O)NCc3ccco3)c3c4ccccc4n(C)c3c2=O)cc1 | 102 | 0 | 47* | i | 19
O=C1C(Cc2ccccc2)Nc2ncnc(N3CCc4ccccc4C3)c2N1Cc1ccc(Cl)cc1 (configuration not stated) | 95 | 0 | 25 | i | 63*
O=c1c2ccccc2sn1-c1ccc(Cl)cc1Cl | 61* | 1 | · | · | -2
Cc1ccc(N=Nc2ccc(O)c(/C=N\NC(=O)c3ccc(N)cc3)c2)cc1C | 84 | 0 | 24 | i | 48*
SMILES | DSG3 Ab inh | TbMetRS inhib | core dimer inh | Rce1 inhib | NadD inh
CC(C)=C1C(=O)NN(c2ccc(F)c(Cl)c2)C1=O | 97 | 0 | 7 | i | -6
Cc1nc(N2CCNCC2)c2c3c(sc2n1)CCCC3 | 122 | -1 | 4 | i | -5
O=C(CSc1ccc(Cl)cc1)Nc1cccc(-c2nc3ccccc3[nH]2)c1 | 66* | 0 | -4 | i | 23
COc1cc2c(=O)n(Cc3ccco3)c(=O)n(CC(=O)c3cccc(Br)c3)c2cc1OC | · | · | 47* | i | ·
Cc1cc(Cl)c(OCCn2ccnc2)c(Br)c1 | 123 | 0 | 5 | i | 9
CCN(C(=O)CSc1nnc(-c2ccccc2Cl)n1C1CCCC1)C1CCS(=O)(=O)C1 (configuration not stated) | 98 | -1 | 0 | i | 1
CC1=CC(C)(C)N2C(=O)C(=O)c3cc(OC(=O)c4ccco4)cc1c32 | · | 0 | 4 | i | -1
Cc1cc(C)c(S(=O)(=O)/N=C2/C=C(SCC(=O)O)C(=O)c3ccccc32)cc1C | 106 | 1 | · | · | 48*
CCCn1c(C(C)Nc2nc(-c3ccc(Cl)c([N+](=O)[O-])c3)cs2)nc2ccccc21 (configuration not stated) | 101 | 0 | 17 | i | 20
CC(=O)CSc1ccc(-c2nc3ccccc3[nH]2)cn1 | 97 | 1 | -15 | i | 1
Cc1cc(C)n2nc(C(=O)Nc3ccc4c(c3)OCO4)nc2n1 | 110 | -2 | 47* | i | 3
Cc1c2cc[n+](CCN3CCCCC3)cc2c(C)c2c1[nH]c1ccc(O)cc12 | 88 | 0 | · | · | 48*
c1csc(-c2ccc3ccccc3n2)c1 | 115 | 0 | 10 | i | 4
COc1ccc(N2CCN(C(=O)COCc3cc(-c4ccc5c(c4)OCO5)on3)CC2)cc1 | 71* | 0 | 15 | i | 0
CC1=CC(=O)c2c(O)ccc(O)c2C1=O | · | · | 70* | · | ·
CN(C)/C=C(\C(=O)c1ccc(Cl)cc1)c1nnnn1-c1ccc(Cl)cc1 | 110 | -1 | -1 | i | 0
COc1ccccc1N1CCN(c2cc(=O)n(Cc3ccc(F)cc3)c(=O)[nH]2)CC1 | 69* | 0 | 2 | i | 1
O=C(c1cc2cc(Br)ccc2o1)N1CCCC1 | 111 | 0 | -11 | i | -16
O=C1C2C3CCCC3=C3CCCC3C2C(=O)N1c1ccc(Cl)cc1 (configuration not stated) | · | -1 | 52* | i | 5
O=C(O)CN1C(=O)/C(=C\c2ccccc2OCc2ccc(Cl)cc2Cl)SC1=S | 136 | 3 | 21 | i | 12
CCn1cc(/C=C(\NC(=O)c2ccccc2)C(=O)N2CCOCC2)c2ccccc21 | 95 | 1 | · | + | 0
COc1ccccc1/C=C/C(=O)OC(C)CN1CCCCC1 (configuration not stated) | 89* | -1 | -12 | i | -4
O=C1NC(=S)N/C1=C/c1cccn1-c1ccc([N+](=O)[O-])cc1 | 98 | 0 | 59* | i | 10
O=C1C(=Cc2cn(-c3ccccc3)nc2-c2ccc(OCc3ccccc3)cc2)SC(=S)N1CCS(=O)(=O)O | · | 2 | · | · | 50*
